The target in data set [1] is Transient receptor potential cation channel subfamily A member 1 (Rattus norvegicus, UniProt Q6RI86). As to the kind of experiment: Antagonist activity at rat TRPA1 channel expressed in CHO-K1 cells tagged with GCaMP6 by measuring calcium flux measured after 10 mins by FLIPR tetra analysis. It counts as cell-based.
Data set [2] can be described thus: Mutagenecity in Salmonella typhimurium by Ames test. It is filed as toxicity. The conditions noted are these: salmonella sp.
Data set [3] in a line: Lipophilicity, logD of compound. It is filed as physicochemical. The note with it: octanol/water.
Data set [4] has as its target T1, Transient receptor potential cation channel subfamily A member 1 (Homo sapiens, UniProt O75762). As to the kind of experiment: Antagonist activity at human TRPA1 channel expressed in CHO-K1 cells tagged with GCaMP6 by measuring calcium flux measured after 10 mins by FLIPR tetra analysis. It is filed as cell-based. A general note: Calcium assays in cells follow changes in intracellular calcium, usually with a dye or a luminescent sensor.

Data set [5] has as its target T1, Transient receptor potential cation channel subfamily A member 1. As to the kind of experiment: Antagonist activity at human wildtype TRPA1 channel expressed in CHO-K1 cells tagged with GCaMP6 by measuring calcium flux measured after […] by FLIPR tetra analysis. It counts as cell-based.
The subject of another data set is Rattus norvegicus. Briefly: Antiallodynic activity against spinal nerve ligation neuropathic pain Sprague-Dawley rat model assessed as paw withdrawal threshold administered at 30 mg/kg, po bid post SNL surgery. The note with it: time <= 10.0 day, TDE = time-dependent effect. It is filed as functional, organism-based. In short, it runs like this: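 Male Sprague Dawley rats, 100–120 g, had spinal nerve ligation under isoflurane. Oral dosing b.i.d. on days 15–24 post surgery in DMSO/Solutol/water 10/40/50 at 5 mL/kg; gabapentin 30 mg/kg q.d. as control. Von Frey up-and-down thresholds, blinded, on both hind paws at day 11 (baseline) and days 15, 18, 21, 24, 2 h after morning dose. Kruskal–Wallis with Dunn versus vehicle.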

One may read the IC50 as the concentration needed to halve the response being measured. Usually logD stands for lipophilicity at a set pH, counting ionised and neutral species. A low value points to a more hydrophilic compound.

Chain of Transient receptor potential cation channel subfamily A member 1 (Rattus norvegicus, UniProt Q6RI86) (Q6RI86 whole entry): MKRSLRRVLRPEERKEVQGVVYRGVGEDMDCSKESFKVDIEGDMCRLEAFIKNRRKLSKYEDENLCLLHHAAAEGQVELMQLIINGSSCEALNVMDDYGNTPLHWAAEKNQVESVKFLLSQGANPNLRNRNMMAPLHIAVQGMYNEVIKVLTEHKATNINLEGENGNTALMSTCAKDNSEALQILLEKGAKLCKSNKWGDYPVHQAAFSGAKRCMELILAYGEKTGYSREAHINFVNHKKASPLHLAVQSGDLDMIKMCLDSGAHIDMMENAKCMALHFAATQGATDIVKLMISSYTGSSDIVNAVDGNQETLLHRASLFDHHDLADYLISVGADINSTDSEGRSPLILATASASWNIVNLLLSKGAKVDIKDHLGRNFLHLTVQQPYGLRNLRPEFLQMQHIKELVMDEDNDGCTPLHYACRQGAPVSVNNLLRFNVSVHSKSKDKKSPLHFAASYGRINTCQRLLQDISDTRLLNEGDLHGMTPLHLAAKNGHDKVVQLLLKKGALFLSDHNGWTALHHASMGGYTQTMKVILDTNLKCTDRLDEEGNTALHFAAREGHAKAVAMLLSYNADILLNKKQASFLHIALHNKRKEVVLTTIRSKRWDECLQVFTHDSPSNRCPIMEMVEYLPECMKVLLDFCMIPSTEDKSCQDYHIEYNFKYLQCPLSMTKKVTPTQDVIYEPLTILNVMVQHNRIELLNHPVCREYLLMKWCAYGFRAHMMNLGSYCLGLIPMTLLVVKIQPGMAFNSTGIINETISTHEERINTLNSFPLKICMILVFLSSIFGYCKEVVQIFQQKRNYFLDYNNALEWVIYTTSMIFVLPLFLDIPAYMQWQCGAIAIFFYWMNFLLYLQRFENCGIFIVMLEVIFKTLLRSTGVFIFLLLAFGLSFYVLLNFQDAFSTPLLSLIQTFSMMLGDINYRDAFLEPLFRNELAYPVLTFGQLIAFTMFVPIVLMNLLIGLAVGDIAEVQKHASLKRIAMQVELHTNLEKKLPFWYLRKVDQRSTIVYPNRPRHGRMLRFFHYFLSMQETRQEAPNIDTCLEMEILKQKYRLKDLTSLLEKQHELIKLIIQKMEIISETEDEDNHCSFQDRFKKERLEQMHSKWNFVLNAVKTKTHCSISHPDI
T1 sequence (O75762 whole entry): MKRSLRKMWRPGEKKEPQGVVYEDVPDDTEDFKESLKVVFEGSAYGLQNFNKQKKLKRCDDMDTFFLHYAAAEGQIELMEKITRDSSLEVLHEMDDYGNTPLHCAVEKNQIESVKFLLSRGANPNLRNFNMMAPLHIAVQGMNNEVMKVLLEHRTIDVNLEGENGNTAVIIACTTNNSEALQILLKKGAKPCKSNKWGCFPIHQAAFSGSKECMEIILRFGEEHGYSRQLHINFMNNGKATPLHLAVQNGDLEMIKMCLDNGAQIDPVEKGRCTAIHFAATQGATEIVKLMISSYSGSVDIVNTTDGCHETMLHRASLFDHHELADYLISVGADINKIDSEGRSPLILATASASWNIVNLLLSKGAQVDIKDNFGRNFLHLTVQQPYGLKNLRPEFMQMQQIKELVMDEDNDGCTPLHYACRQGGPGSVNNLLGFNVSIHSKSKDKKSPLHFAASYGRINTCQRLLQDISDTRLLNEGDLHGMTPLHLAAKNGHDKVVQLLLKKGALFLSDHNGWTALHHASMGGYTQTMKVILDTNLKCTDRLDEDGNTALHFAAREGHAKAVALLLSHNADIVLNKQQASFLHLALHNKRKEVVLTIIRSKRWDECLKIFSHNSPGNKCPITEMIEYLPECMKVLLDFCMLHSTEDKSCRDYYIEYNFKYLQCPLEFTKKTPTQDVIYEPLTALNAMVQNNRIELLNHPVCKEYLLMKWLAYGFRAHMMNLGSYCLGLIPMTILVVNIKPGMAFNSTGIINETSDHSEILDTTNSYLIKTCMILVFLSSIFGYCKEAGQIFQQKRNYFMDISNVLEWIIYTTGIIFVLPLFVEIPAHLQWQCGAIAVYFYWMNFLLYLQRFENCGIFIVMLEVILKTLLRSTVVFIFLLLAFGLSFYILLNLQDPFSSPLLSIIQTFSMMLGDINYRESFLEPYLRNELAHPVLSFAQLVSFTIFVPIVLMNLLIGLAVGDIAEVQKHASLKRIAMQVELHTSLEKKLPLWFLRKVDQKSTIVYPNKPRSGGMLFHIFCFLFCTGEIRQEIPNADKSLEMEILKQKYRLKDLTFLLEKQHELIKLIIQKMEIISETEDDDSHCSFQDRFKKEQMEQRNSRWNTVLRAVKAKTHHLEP

For the compound `O[C@]1(C(F)(F)F)CCCC[C@H]1Nc1cccc(F)c1`, in data set [1], the 50% inhibitory concentration (IC50) is 950 nM. Further, in data set [2], the Activity result is “Non-Toxic”. In the case of `O[C@]1(C(F)(F)F)CCCC[C@H]1Cc1csc(Cl)c1`, in data set [1], the IC50 amounted to 130 nM. This compound gave a logD in data set [3] of 4.3. With `O[C@]1(C(F)(F)F)CCCC[C@H]1Nc1ccc(F)cn1`, the half-maximal inhibitory concentration (IC50) in data set [1] was determined as 6300 nM. Also, the Activity entry in data set [2] is “Non-Toxic”.

Take `Cc1ccc(CC2C(C)(C)CCCC2(O)C(F)(F)F)cc1` (mixture of isomers): the values for the half-maximal inhibitory concentration (IC50) in data set [1] and in data set [4] were > 12500 nM and 1270 nM, respectively. On to `O=C1c2ccc(F)cc2CN1[C@@H]1CCCC[C@]1(O)C(F)(F)F`, for which, in data set [3], the logD amounted to 2.6. With `COCCN(c1ccc(F)cc1)[C@@H]1CCCC[C@]1(O)C(F)(F)F` (racemic), the IC50 in data set [1] came out at 3800 nM. In data set [3], the logD was 3.8. As for `CC1(C)CCCC(O)(C(F)(F)F)C1Cc1ccc(C#N)cc1` (mixture of isomers), the 50% inhibitory concentration (IC50) in data set [1] was found to be 7570 nM; in data set [4], 390 nM. Regarding `CC1(C)CCCC(O)(C(F)(F)F)C1Cc1cccc(C#N)c1` (mixture of isomers), the IC50 in data set [1] amounted to 13000 nM; in data set [4], 5550 nM. Regarding `O[C@]1(C(F)(F)F)CCCC[C@H]1N1CCc2cc(F)ccc21`, the half-inhibitory concentration (IC50) in data set [1] is 10000 nM. In data set [3], the pH-dependent lipophilicity (logD) was determined as 3.9. Consider `Cn1c(=O)c2c(CC(=O)Nc3nc(-c4ccc(F)c(C(F)(F)F)c4F)cs3)csc2n(C)c1=O`, for which the half-maximal inhibitory concentration (IC50) in data set [5] is 6800 nM. As to `C[C@@H](C(=O)Nc1ccnc(-c2cnc(N3CCC[C@H]3C(F)(F)F)nc2)n1)n1cnc2c1c(=O)n(C)c(=O)n2C`, in data set [5], the IC50 worked out at 64 nM. As to `O[C@]1(C(F)(F)F)CCCC[C@H]1Cc1ccc(Cl)nc1`, the half-maximal inhibitory concentration (IC50) in data set [1] was 2400 nM. Also, in data set [3], the logD came out at 3. For the compound `CC1(C)CCCC(O)(C(F)(F)F)C1Cc1cccc(F)c1` (mixture of isomers), the IC50 came to 3800 nM in data set [1] and 750 nM in data set [4]. For the compound `OC(F)(F)[C@@]1(O)CCCC[C@H]1Cc1c[nH]c2ccccc12` (racemic), in data set [3], the logD was 3.3. As to `O[C@]1(C(F)(F)F)CCCC[C@H]1Nc1ccccc1` (racemic), in data set [1], the IC50 was found to be 2300 nM. As to `N#Cc1cc(C[C@@H]2CCCC[C@]2(O)C(F)(F)F)cs1`, the concentration for half-maximal inhibition (IC50) in data set [1] turned out to be 620 nM. The same compound returned a log distribution coefficient (logD) in data set [3] of 3.2.

On to `COc1ccc(CC2C(C)(C)CCCC2(O)C(F)(F)F)cc1` (mixture of isomers), for which the IC50 in data set [1] and in data set [4] was > 12500 nM throughout. For the compound `O[C@]1(C(F)(F)F)CCCC[C@H]1Cc1ncc(Cl)s1`, the 50% inhibitory concentration (IC50) in data set [1] is 1200 nM. On the same count and under the same terms, as for `O=C(N[C@@H]1CCCC[C@]1(O)C(F)(F)F)c1ccc(F)cc1`, the figure is 15000 nM; as for `O[C@]1(C(F)(F)F)CCCC[C@H]1Cc1ccc(Cl)cn1`, > 25000 nM. As for `O[C@]1(C(F)(F)F)CCCC[C@H]1Cc1cncc(Cl)c1`, the IC50 in data set [1] is > 25000 nM. Consider `CC1(C)CCCC(O)(C(F)(F)F)C1Cc1ccc(Cl)cc1` (mixture of isomers), for which the values for the half-maximal inhibitory concentration (IC50) in data set [1] and in data set [4] were 11500 nM and 340 nM, respectively. Turning to `COc1cc(N[C@@H]2CCCC[C@]2(O)C(F)(F)F)ccc1F` [BAY-9897], the IC50 in data set [1] and in data set [4] was > 25000 nM each time. The Activity entry in data set [2] is given as “Non-Toxic”. For `C#CC(CC)(CC)NC(=O)c1cccnc1NC1CC(F)(F)C1`, in data set [5], the IC50 came to 1 nM. Turning to `N#Cc1ccc(NC2CCCCC2(O)C(F)(F)F)cc1C(F)(F)F` (racemic), the IC50 in data set [1] was > 25000 nM; in data set [4], 19000 nM. The Activity result in data set [2] is “Non-Toxic”. In the case of `N#Cc1ccc(N[C@@H]2CCCC[C@]2(O)C(F)(F)F)cc1`, the 50% inhibitory concentration (IC50) in data set [1] was 1300 nM. In data set [2], the Activity entry is reported as “Non-Toxic”. On to `NCC1(CC(=O)O)CCCCC1`, for which the Activity result in the data set on Rattus norvegicus was “Tde”. Take `O[C@]1(C(F)(F)F)CCCC[C@H]1Oc1ccc(F)cc1`: in data set [1], the IC50 amounted to 120 nM. In data set [3], this compound came in with a logD of 3.5. On to `O[C@]1(C(F)(F)F)CCCC[C@H]1Nc1ccc(Cl)cc1`, for which the IC50 in data set [1] stood at 118 nM. For the same compound, the Activity entry in data set [2] was “Toxic”. Consider `O[C@]1(C(F)(F)F)CCCC[C@H]1Nc1ccc(F)c(Cl)c1`, for which the half-maximal inhibitory concentration (IC50) in data set [1] is 680 nM. Moreover, the Activity entry in data set [2] is given as “Non-Toxic”. In addition, the logD in data set [3] worked out at 3.4.

For the compound `CC1(C)CCCC(O)(C(F)(F)F)C1Cc1ccc(F)cc1F` (mixture of isomers), the IC50 in data set [1] is > 10000 nM; in data set [4], 1000 nM.

Take `Cc1cc2[nH]ncc2cc1-c1ccccc1C(F)(F)F`: the IC50 in data set [5] was 14 nM.

`O[C@]1(C(F)(F)F)CCCC[C@H]1Nc1ccc(Cl)c(F)c1`: the half-maximal inhibitory concentration (IC50) in data set [1] is 200 nM. Also, the Activity entry in data set [2] is reported as “Non-Toxic”.

Take `CN([C@@H]1CCCC[C@]1(O)C(F)(F)F)S(=O)(=O)c1ccc(F)cc1`: in data set [1], the IC50 was determined as 16000 nM. Besides, in data set [3], the log distribution coefficient (logD) stood at 3.1. As to `O[C@@]1(C(F)(F)F)CCCC[C@@H]1Cc1ccc(F)cc1`, the log distribution coefficient (logD) in data set [3] turned out to be 3.8. Regarding `O[C@]1(C(F)(F)F)CCCC[C@H]1Nc1ccc(Cl)c(Cl)c1`, the IC50 in data set [1] amounted to 650 nM. For the same compound, the Activity result in data set [2] is on record as “Non-Toxic”. The compound further yielded a logD in data set [3] of 3.8. Consider `COCCCOc1cccc([C@H]2NC(=S)Nc3c2oc2ncccc32)c1`, for which, in data set [5], the half-maximal inhibitory concentration (IC50) is 67 nM. For `O[C@]1(C(F)(F)F)CCCC[C@H]1Cc1ccncc1`, in data set [1], the IC50 was 5300 nM.

On to `CN(c1ccc(F)cc1)[C@@H]1CCCC[C@]1(O)C(F)(F)F`, for which, in data set [1], the IC50 is 21000 nM. This compound had a logD in data set [3] of 3.9.

The record behind these values is ChEMBL document CHEMBL5316309, “Discovery of BAY-390, a Selective CNS Penetrant Chemical Probe as Transient Receptor Potential Ankyrin 1 (TRPA1) Antagonist” (J Med Chem, 2023).
